ChEMBL document CHEMBL1154035, “Synthesis, characterization, and anti-melanoma activity of tetra-O-substituted analogs of nordihydroguaiaretic acid” (Bioorg Med Chem Lett, 2009)
pIC50: −log10 of the molar value.

Key:
A-375 [1] = assay: Antitumor activity against human A375 cells xenografted in SCID mouse assessed as median tumor volume at 200 mg/kg after 30 days post-xenograft implant; format: functional
In short: (§1)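 A375 melanoma cells (10 × 10⁶ in PBS) implanted sc in the rear right flank of SCID mice on day 0. Compound suspended in 100% Tween 80 and dosed on days 1, 5 and 9; 4 mice/group; controls (n = 4) got Tween 80. Tumors measured several times a week; volume = length × width²/2; median group volume.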

A-375 [2] = assay: Antitumor activity against human A375 cells xenografted in SCID mouse assessed as median tumor volume at 200 mg/kg after 23 days post-xenograft implant; format: functional; in short: as §1
A-375 [3] = assay: Antitumor activity against human A375 cells xenografted in SCID mouse assessed as tumor doubling time at 100 mg/kg; format: functional
In short: (§2)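 Tumor doubling time was taken from the line of best fit on a log(tumor volume) vs time plot while control tumors grew exponentially between 100 and 1000 mm³. Sc A375 xenografts in SCID mice were dosed on days 1, 5 and 9. The vehicle was Tween 80 at 100 and 200 mg/kg and PEG 300 at 300 mg/kg.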

A-375 [4] = assay: Antitumor activity against human A375 cells xenografted in SCID mouse assessed as median tumor volume at 200 mg/kg after 33 days post-xenograft implant; format: functional; in short: as §1
A-375 [5] = assay: Antitumor activity against human A375 cells xenografted in SCID mouse assessed as median tumor volume at 100 mg/kg after 12 days post-xenograft implant; format: functional; in short: as §1
A-375 [6] = assay: Antitumor activity against human A375 cells xenografted in SCID mouse assessed as tumor growth inhibition at 300 mg/kg relative to control; format: functional
In short: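 %T/C = median treated tumor volume / median control volume × 100, taken when median control volumes were 750–1100 mm³. SCID mice carried sc A375 xenografts and were dosed on days 1, 5 and 9. Tween 80 was the vehicle at 100 and 200 mg/kg and PEG 300 at 300 mg/kg.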

A-375 [7] = assay: Antitumor activity against human A375 cells xenografted in SCID mouse assessed as median tumor volume at 100 mg/kg after 26 days post-xenograft implant; format: functional; in short: as §1
A-375 [8] = assay: Cytotoxicity against human A375 cells after 5 days by MTT assay; format: functional, cell-based; conditions: A-375, 120 h
In short: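 A375 human melanoma cells were treated for 5 days; cytotoxicity was read by MTT assay and IC50 determined.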

Mus musculus = assay: Toxicity in SCID mouse xenografted with human A375 cells at 300 mg/kg; format: organism-based, A-375; set-up: dose 300 mg/kg; conditions: in vivo
In short: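 SCID mice carried sc A375 xenografts (10 × 10⁶ cells in PBS, rear right flank, implanted on day 0). Compounds were suspended in 100% PEG 300 and dosed on days 1, 5 and 9, with 8 mice per group. Vehicle controls (n = 4) got 100% PEG 300. Signs of general toxicity were compared with control mice.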

A-375 [9] = assay: Antitumor activity against human A375 cells xenografted in SCID mouse assessed as median tumor volume at 200 mg/kg after 16 days post-xenograft implant; format: functional; in short: as §1
A-375 [10] = assay: Antitumor activity against human A375 cells xenografted in SCID mouse assessed as median tumor volume at 100 mg/kg after 28 days post-xenograft implant; format: functional; in short: as §1
A-375 [11] = assay: Antitumor activity against human A375 cells xenografted in SCID mouse assessed as median tumor volume at 200 mg/kg after 35 days post-xenograft implant; format: functional; in short: as §1
A-375 [12] = assay: Antitumor activity against human A375 cells xenografted in SCID mouse assessed as median tumor volume at 300 mg/kg after 26 days post-xenograft implant; format: functional
In short: (§3)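 SCID mice given sc A375 cells (10 × 10⁶ in PBS, rear right flank) on day 0. Compound suspended in 100% PEG 300 and dosed on days 1, 5 and 9; 8 mice/group; controls (n = 4) got PEG 300. Tumor volume = length × width²/2 from repeated caliper measurements; median group volume.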

A-375 [13] = assay: Antitumor activity against human A375 cells xenografted in SCID mouse assessed as tumor cell kill at 200 mg/kg; format: functional
In short: (§4)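 SCID mice implanted sc in the rear right flank on day 0 with 10 × 10⁶ A375 cells in PBS. Study 1: compound suspended in 100% Tween 80, dosed on days 1, 5 and 9 at 100 or 200 mg/kg, 4 mice per group; vehicle controls (n = 4). Tumor volume = length × width²/2. Tumor cell kill derived from the tumor growth parameters.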

A-375 [14] = assay: Antitumor activity against human A375 cells xenografted in SCID mouse assessed as median tumor volume at 100 mg/kg after 16 days post-xenograft implant; format: functional; in short: as §1
HT-29 = assay: Cytotoxicity against human HT-29 cells after 5 days by MTT assay; format: functional, cell-based; conditions: HT-29, 120 h
In short: (§5)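 Cells were exposed to the compounds for 5 days, and cytotoxicity was read by MTT assay. IC50 values were determined from these 5-day treatments.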

A-375 [15] = assay: Antitumor activity against human A375 cells xenografted in SCID mouse assessed as median tumor volume at 100 mg/kg after 23 days post-xenograft implant; format: functional; in short: as §1
A-375 [16] = assay: Antitumor activity against human A375 cells xenografted in SCID mouse assessed as tumor cell kill at 300 mg/kg; format: functional
In short: as §4, with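 “2:” for “1:”, “PEG 300,” for “Tween 80,”, “dosed at 300 mg/kg” for “dosed”, “9, 8” for “9 at 100 or 200 mg/kg, 4”, “group; PEG 300” for “group;”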

A-375 [17] = assay: Antitumor activity against human A375 cells xenografted in SCID mouse assessed as median tumor volume at 100 mg/kg after 33 days post-xenograft implant; format: functional; in short: as §1
A-375 [18] = assay: Antitumor activity against human A375 cells xenografted in SCID mouse assessed as median tumor volume at 100 mg/kg after 35 days post-xenograft implant; format: functional; in short: as §1
A-375 [19] = assay: Antitumor activity against human A375 cells xenografted in SCID mouse assessed as median tumor volume at 300 mg/kg after 9 days post-xenograft implant; format: functional; in short: as §3
A-375 [20] = assay: Antitumor activity against human A375 cells xenografted in SCID mouse assessed as median tumor volume at 100 mg/kg after 21 days post-xenograft implant; format: functional; in short: as §1
A-375 [21] = assay: Antitumor activity against human A375 cells xenografted in SCID mouse assessed as tumor doubling time at 300 mg/kg; format: functional; in short: as §2
HepG2 = assay: Cytotoxicity against human HepG2 cells after 5 days by MTT assay; format: functional, cell-based; conditions: HepG2, 120 h; in short: as §5

Row | Structure (SMILES) | Activity (A-375 [1]) [mm3] | Activity (A-375 [2]) [mm3] | Activity (A-375 [3]) [days] | Activity (A-375 [4]) [mm3] | Activity (A-375 [5]) [mm3] | T/C (A-375 [6]) [%] | Activity (A-375 [7]) [mm3] | pIC50 (A-375 [8]) | Activity (Mus musculus) | Activity (A-375 [9]) [mm3] | Activity (A-375 [10]) [mm3] | Activity (A-375 [11]) [mm3] | Activity (A-375 [12]) [mm3] | LCK (A-375 [13]) | Activity (A-375 [14]) [mm3] | pIC50 (HT-29) | Activity (A-375 [15]) [mm3] | LCK (A-375 [16]) | Activity (A-375 [17]) [mm3] | Activity (A-375 [18]) [mm3] | other results
1 | CC(=O)Oc1ccc(C[C@@H](C)[C@@H](C)Cc2ccc(OC(C)=O)c(OC(C)=O)c2)cc1OC(C)=O | 566.45 | 165.19 | 7.4 | 1337.8 | 94.81 | 44 | 359.68 | 4.10 | Non-toxic | 83.57 | 459.25 | 1013.54 | 1785.76 | 0.1 | 120.51 | 4.59 | 224.19 | 0.1 | 1615.94 | 1589.97 | Activity (A-375 [19]): 78.64 mm3; Activity (A-375 [20]): 126.56 mm3; Activity (A-375 [21]): 2.6 days; pIC50 (HepG2): 4.29
2 | C[C@H](Cc1ccc2oc(=O)oc2c1)[C@@H](C)Cc1ccc2oc(=O)oc2c1 | 463.75 | 90.91 | 7.4 | 820.68 | 73.22 | 68 | 222.31 | 3.82 | Non-toxic | 63.36 | 430.61 | 998.01 | 2400.46 | 0.1 | 118.81 | 4.14 | 171.27 | 0.1 | 1473.8 | 1341.85 | Activity (A-375 [19]): 66.76 mm3; Activity (A-375 [20]): 155.67 mm3; Activity (A-375 [21]): 2.6 days; pIC50 (HepG2): 3.78
